Measured values: ChEMBL document CHEMBL4229323, “Merocyclophanes C and D from the Cultured Freshwater Cyanobacterium Nostoc sp. (UIC 10110)” (J Nat Prod, 2017)

Assays:
Format in all cases: functional, cell-based
MDA-MB-435 = experiment: Cytotoxicity in human MDA-MB-435 cells assessed as reduction in cell viability incubated for 72 hrs by cell-titer-96 aqueous one solution cell proliferation assay; conditions: MDA-MB-435, 72 h
In short: (§1)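 Cells were seeded and cultured overnight at 37 °C in 5% CO2, then exposed to sample, paclitaxel (positive control) or DMSO vehicle for 72 h. Viability was read by CellTiter 96 AQueous One Solution (MTS) assay, and IC50 was calculated relative to the vehicle control.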

OVCAR-3 = experiment: Cytotoxicity in human OVCAR3 cells assessed as reduction in cell viability incubated for 72 hrs by cell-titer-96 aqueous one solution cell proliferation assay; conditions: OVCAR-3, 72 h; in short: as §1
MDA-MB-231 = experiment: Cytotoxicity in human MDA-MB-231 cells assessed as reduction in cell viability incubated for 72 hrs by cell-titer-96 aqueous one solution cell proliferation assay; conditions: MDA-MB-231, 72 h; in short: as §1

Row | Compound | IC50 (MDA-MB-435) | IC50 (OVCAR-3) | IC50 (MDA-MB-231)
1 | CCCC[C@H]1CCCC[C@H](C)[C@@H](OC(C)=O)c2cc(O)c(c(O)c2)[C@@H](CCCC)CCCC[C@H](C)[C@@H](OC(C)=O)c2cc(O)c1c(O)c2 | 12000 nM | 10000 nM | 13000 nM
2 | C[C@H]1CCCC[C@H](CCCC(Cl)Cl)c2c(O)cc(cc2O)[C@H](OC(N)=O)[C@@H](C)CCCC[C@H](CCCC(Cl)Cl)c2c(O)cc(cc2O)[C@@H]1OC(N)=O | 2400 nM | 4300 nM | 1000 nM
3 | C[C@@H]1CCCCC[C@H](CCCCO)c2c(O)cc(cc2O)[C@H](C)CCCCC[C@H](CCCCO)c2c(O)cc1cc2O | 900 nM | 2000 nM | 1000 nM
4 | C[C@H]1CCCC[C@H](CCCC(Cl)Cl)c2c(O)cc(cc2O)[C@H](OC(N)=O)[C@@H](C)CCCC[C@H](CCCC(Cl)Cl)c2c(O)cc(cc2O)[C@@H]1O | 3200 nM | 4200 nM | 1200 nM
5 | CCCC[C@H]1CCCCC[C@@H](C)c2cc(O)c(c(O)c2)[C@@H](CCCCO)CCCCC[C@@H](C)c2cc(O)c1c(O)c2 | 1600 nM | 1400 nM | 1400 nM
6 | CCCC[C@H]1CCCCC[C@@H](C)c2cc(O)c(c(O)c2)[C@@H](CCCC)CCCCC[C@@H](C)c2cc(O)c1c(O)c2 | 9800 nM | 5100 nM | 6200 nM
